Values after ≈ are worked out from the molar mass of the structure shown.
Experiments:
[1] = tested on: Entamoeba histolytica; test: Antiparasitic activity against Entamoeba histolytica HM-1:IMSS trophozoites after 24 to 48 hrs by CellTiter-Glo luminescent cell viability assay; type: functional, organism-based
Summary of the method: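 Axenic trophozoites were kept in TYI-S-33 with penicillin (100 U/mL) and streptomycin (100 µg/mL) and harvested in log phase. 5000 parasites per well were exposed to a final 8-point two-fold series of 0.39–50 µM, from 10 mM DMSO stocks. Plates were incubated 24–48 h at 37 °C under anaerobic conditions. ATP luminescence viability was read in triplicate. Percent inhibition is given at the highest concentration tested.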

[2] = tested on: HEK293; test: Cytotoxicity against HEK293 cells after 24 hrs by resazurin dye-based fluorescence assay; type: cell-based; details: human, hek293, 24 h
Summary of the method: (§1)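 HEK293 (3000/well) and HepG2 (5000/well) were grown 24 h in DMEM with 10% FBS at 37 °C, 5% CO2. Cells were then exposed 24 h to a dilution series up to 100 µM (0.5% DMSO). 5 µM resazurin was added for 2 h, read at ex 560/em 590. 1% Triton X-100 served as lysis control. CC50 was derived from the curves.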

[3] = tested on: Mycobacterium tuberculosis; test: Antibacterial activity against non-replicating Mycobacterium tuberculosis H37Rv after 5 days under hypoxic condition by resazurin dye-based fluorescence assay; type: functional; details: 120 h
Summary of the method: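 Same H37Rv inoculum (OD600 0.001, ~2 x 10^4 CFU/mL) in 7H9S with serially diluted compound. Plates held 5 days at 0.1% oxygen, then resazurin plus Tween-80 added.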

[4] = tested on: HepG2; test: Cytotoxicity against human HepG2 cells after 24 hrs by resazurin dye-based fluorescence assay; type: cell-based; details: hepg2, 24 h; summary of the method: as §1
[5] = tested on: Giardia intestinalis; test: Antiparasitic activity against Giardia lamblia WB trophozoites after 24 to 48 hrs by CellTiter-Glo luminescent cell viability assay; details: Giardia duodenalis
[6] = tested on: Mycobacterium tuberculosis; test: Antibacterial activity against Mycobacterium tuberculosis H37Rv after 5 days under normoxic condition by resazurin dye-based fluorescence assay; type: functional, organism-based
Summary of the method: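 H37Rv grown in 7H9/ADC/glycerol/Tyloxapol to mid-exponential phase, diluted to OD600 0.001 (~2 x 10^4 CFU/mL) in 7H9S with serially diluted compound. Incubated 5 days at 37 °C, then resazurin and Tween-80 added. Fluorescence (ex 530/em 590 nm) read after 24 h, normalised to no-drug and no-bacteria wells.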

[7] = tested on: Trypanosoma brucei brucei; test: Antiparasitic activity against bloodstream form of Trypanosoma brucei brucei strain 427 after 48 hrs by resazurin dye-based assay; type: functional, organism-based; details: strain 427, 48 h
[8] = tested on: Clostridioides difficile; test: Antibacterial activity against Clostridium difficile 630 ATCC BAA-1382 by broth microdilution assay; type: functional
Summary of the method: (§2)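 Broth microdilution run essentially per an earlier report. MIC taken as the lowest concentration with no visible growth. Replicates typically agreed within one 2-fold dilution. The median MIC is reported, with a range where the median fell between two tested concentrations.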

[9] = tested on: Cryptococcus neoformans; test: Antifungal activity against Cryptococcus neoformans H99 ATCC […] broth microdilution assay; type: functional; details: var. grubii H99 ATCC 208821; summary of the method: as §2
[10] = tested on: Staphylococcus aureus; test: Antibacterial activity against methicillin-resistant Staphylococcus aureus ATCC […] by broth microdilution assay; type: functional
[11] = tested on: Klebsiella pneumoniae; test: Antibacterial activity against Klebsiella pneumoniae 700603 by broth microdilution assay; type: functional; summary of the method: as §2
[12] = tested on: Pseudomonas aeruginosa; test: Antibacterial activity against Pseudomonas aeruginosa ATCC 27853 by broth microdilution assay; type: functional; summary of the method: as §2
[13] = tested on: Candida albicans; test: Antifungal activity against Candida albicans ATCC 90028 by broth microdilution assay; type: functional; summary of the method: as §2
[14] = tested on: Escherichia coli; test: Antibacterial activity against Escherichia coli ATCC 25922 by broth microdilution assay; type: functional; summary of the method: as §2
[15] = tested on: Acinetobacter baumannii; test: Antibacterial activity against Acinetobacter baumannii ATCC 19606 by broth microdilution assay; type: functional; details: ATCC 19606 = CIP 70.34 = JCM 6841; summary of the method: as §2

`O=c1c2nc([N+](=O)[O-])cn2cc(-c2ccccc2)n1CCO` was tested, and the IC50 ([1]; read-out: IC50) was > 50 µM, the IC50 ([1]; read-out: pIC50 (converted)) was > 50.1 µM and the CC50 [2] was > 75 µM. The MIC [3] was > 32 µg/mL, the CC50 [4] was > 75 µM and the IC50 [5] was 38 µM. The IC50 ([5]; read-out: pIC50 (converted)) was 39.8 µM.
With `Cc1cn2cc([N+](=O)[O-])nc2c(=O)[nH]1` the IC50 ([1]; read-out: IC50) was > 50 µM, the IC50 ([1]; read-out: pIC50 (converted)) was > 50.1 µM and the MIC [3] was > 32 µg/mL. For the same compound, the MIC [6] was >32 µg/mL, the IC50 [5] was 50 µM and the IC50 ([5]; read-out: pIC50 (converted)) was 50.1 µM. For the same compound, the IC50 ([7]; read-out: IC50) was 3.6 µM and the IC50 ([7]; read-out: pIC50 (converted)) was 3.98 µM.
`Cc1ccc(CNC(=O)c2nc([N+](=O)[O-])c[nH]2)cc1` was tested, and the IC50 ([1]; read-out: IC50) was 2.2 to 4.5 µM, the MIC [3] was > 32 µg/mL and the MIC [8] was 4 to 16 µg/mL (≈ 15.4 to 61.5 µM). It also gave an IC50 [5] of 0.2 to 0.5 µM.
With `O=[N+]([O-])c1cn2cc(-c3ccccc3)nc(OCCO)c2n1` the IC50 ([1]; read-out: IC50) was > 50 µM, the IC50 ([1]; read-out: pIC50 (converted)) was > 50.1 µM and the MIC [3] was > 32 µg/mL. The IC50 [5] was 5.2 µM, the IC50 ([5]; read-out: pIC50 (converted)) was 5.01 µM and the IC50 ([7]; read-out: IC50) was 1.1 µM. For the same compound, the IC50 ([7]; read-out: pIC50 (converted)) was 1 µM.
In the case of `O=C(NCc1ccc(F)cc1)c1ncc([N+](=O)[O-])[nH]1`, the IC50 ([1]; read-out: IC50) is reported as 2.2 to 4.5 µM, the MIC [3] is reported as > 32 µg/mL and the MIC [8] is reported as 4 to 16 µg/mL (≈ 15.1 to 60.6 µM). The IC50 [5] was 0.2 to 0.5 µM.
In the case of `Cc1[nH]c(=O)c2nc([N+](=O)[O-])cn2c1C`, the IC50 ([1]; read-out: IC50) is reported as > 50 µM, the IC50 ([1]; read-out: pIC50 (converted)) is reported as > 50.1 µM and the MIC [3] is reported as > 32 µg/mL. For the same compound, the MIC [6] was >32 µg/mL, the IC50 [5] was 50 µM and the IC50 ([5]; read-out: pIC50 (converted)) was 50.1 µM. The IC50 ([7]; read-out: IC50) was 2.6 µM and the IC50 ([7]; read-out: pIC50 (converted)) was 2.51 µM.
For `Cc1ccc(COc2nc(C)c(C)n3cc([N+](=O)[O-])nc23)cc1`, the IC50 ([1]; read-out: IC50) was > 50 µM, the IC50 ([1]; read-out: pIC50 (converted)) was > 50.1 µM and the MIC [3] was > 32 µg/mL. For the same compound, the MIC [6] was >32 µg/mL, the IC50 [5] was 5.8 µM and the IC50 ([5]; read-out: pIC50 (converted)) was 6.31 µM. The IC50 ([7]; read-out: IC50) was 2.2 µM and the IC50 ([7]; read-out: pIC50 (converted)) was 2.51 µM.
With `Cc1nc(OCc2cccc(OC(F)(F)F)c2)c2nc([N+](=O)[O-])cn2c1C` the IC50 ([1]; read-out: IC50) was 27 µM, the IC50 ([1]; read-out: pIC50 (converted)) was 25.1 µM and the MIC [3] was > 32 µg/mL. The MIC [6] was >32 µg/mL, the IC50 [5] was 3.9 µM and the IC50 ([5]; read-out: pIC50 (converted)) was 3.98 µM. It also gave an IC50 ([7]; read-out: IC50) of 1.4 µM and an IC50 ([7]; read-out: pIC50 (converted)) of 1.26 µM.
`O=c1c2nc([N+](=O)[O-])cn2ccn1Cc1ccccc1` was tested, and the MIC [8] was > 64 µg/mL.
`O=C(NCc1cccc(OC(F)(F)F)c1)c1ncc([N+](=O)[O-])[nH]1` was tested, and the IC50 ([1]; read-out: IC50) was 2.2 to 4.5 µM, the MIC [3] was > 32 µg/mL and the MIC [8] was 4 to 16 µg/mL (≈ 12.1 to 48.5 µM). The IC50 [5] was 0.2 to 0.5 µM.
With `CCOC(=O)c1nc([N+](=O)[O-])cn1Cc1ccc(OC(F)(F)F)cc1` the IC50 ([1]; read-out: IC50) was 10 to 45 µM, the MIC [3] was > 32 µg/mL and the MIC [8] was 16 to 64 µg/mL (≈ 44.5 to 178 µM). For the same compound, the IC50 [5] was 2.7 to 7.5 µM.
`NC(=O)c1nc([N+](=O)[O-])cn1Cc1cccc(OC(F)(F)F)c1` was tested, and the IC50 ([1]; read-out: IC50) was > 25 µM, the MIC [3] was > 32 µg/mL and the MIC [8] was > 64 µg/mL. The IC50 [5] was 4.1 to 50 µM.
For `O=c1c2nc([N+](=O)[O-])cn2ccn1CCN1CCOCC1`, the MIC [9] was > 32 µg/mL, the MIC [10] was > 32 µg/mL and the MIC [11] was > 32 µg/mL. The CC50 [2] was > 100 µM, the MIC [12] was > 32 µg/mL and the MIC [3] was > 32 µg/mL. The MIC [13] was > 32 µg/mL, the MIC [6] was >32 µg/mL and the CC50 [4] was > 100 µM. The MIC [14] was > 32 µg/mL and the MIC [15] was > 32 µg/mL.
With `NC(=O)c1nc([N+](=O)[O-])cn1Cc1ccc(F)cc1` the IC50 ([1]; read-out: IC50) was > 25 µM, the MIC [3] was > 32 µg/mL and the MIC [8] was > 64 µg/mL. For the same compound, the IC50 [5] was 4.1 to 50 µM.
`Cc1ccc(Cn2cc([N+](=O)[O-])nc2C(N)=O)cc1` was tested, and the IC50 ([1]; read-out: IC50) was > 25 µM, the MIC [3] was > 32 µg/mL and the MIC [8] was > 64 µg/mL. It also gave an IC50 [5] of 4.1 to 50 µM.
Compound `Cc1ccc(COc2nc(C)cn3cc([N+](=O)[O-])nc23)cc1` has an IC50 ([1]; read-out: IC50) of 30 µM, an IC50 ([1]; read-out: pIC50 (converted)) of 31.6 µM and an IC50 [5] of 5.7 µM. For the same compound, the IC50 ([5]; read-out: pIC50 (converted)) was 6.31 µM.
For `NC(=O)c1nc([N+](=O)[O-])cn1Cc1ccc(OC(F)(F)F)cc1`, the IC50 ([1]; read-out: IC50) was > 25 µM, the MIC [3] was > 32 µg/mL and the MIC [8] was > 64 µg/mL. The IC50 [5] was 4.1 to 50 µM.

Reference: ChEMBL document CHEMBL4382237, “Design, Synthesis, and Biological Evaluation of 2-Nitroimidazopyrazin-one/-es with Antitubercular and Antiparasitic Activity” (J Med Chem, 2018)
